Measurements reported in ChEMBL document CHEMBL4014350, “Alkoxyurea-Based Histone Deacetylase Inhibitors Increase Cisplatin Potency in Chemoresistant Cancer Cell Lines” (J Med Chem, 2017).

Columns and labels:
[1] = biological target: T1, Histone deacetylase 1/6 (Homo sapiens) (UniProt Q13547+Q9UBN7); experiment: Inhibition of HDAC1/HDAC6 in human Cal27CisR cells assessed as potentiation of 1 uM cisplatin-induced cytotoxicity by measuring combination index at 500 nM preincubated for 48 hrs followed by cisplatin treatment measured after 72 hrs by MTT assay
CAL-27 [2] = experiment: Potentiation of 1 uM cisplatin-induced cytotoxicity against human CAL27 cells assessed as decrease in cell viability by measuring combination index at 800 uM preincubated for 48 hrs followed by cisplatin treatment measured after 72 hrs by MTT assay; type: functional
Summary of the method: (§1)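 HDAC inhibitor was added 48 h before cisplatin, then cells were exposed to cisplatin for 72 h and viability was read by MTT assay. Combination index was computed by the Chou–Talalay method: CI > 1 is antagonism, CI = 1 additive, CI < 0.9 synergism. Points with fraction affected below 0.20 were flagged.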

[3] = biological target: T1, Histone deacetylase 1/6 (Homo sapiens); experiment: Inhibition of HDAC1/HDAC6 in human Cal27CisR cells assessed as potentiation of 10 uM cisplatin-induced cytotoxicity by measuring combination index at 800 nM preincubated for 48 hrs followed by cisplatin treatment measured after 72 hrs by MTT assay
CAL-27 [4] = experiment: Potentiation of 5 uM cisplatin-induced cytotoxicity against human CAL27 cells assessed as decrease in cell viability by measuring combination index at 500 uM preincubated for 48 hrs followed by cisplatin treatment measured after 72 hrs by MTT assay; type: functional; conditions: in the assay text read “at 500 nM” for “at 500 uM”
Summary of the method: as §1

[5] = biological target: T1, Histone deacetylase 1/6 (Homo sapiens); experiment: Inhibition of HDAC1/HDAC6 in human Cal27CisR cells assessed as potentiation of 10 uM cisplatin-induced cytotoxicity by measuring combination index at 500 nM preincubated for 48 hrs followed by cisplatin treatment measured after 72 hrs by MTT assay
[6] = biological target: T1, Histone deacetylase 1/6 (Homo sapiens); experiment: Inhibition of HDAC1/HDAC6 in human Cal27CisR cells assessed as potentiation of 5 uM cisplatin-induced cytotoxicity by measuring combination index at 700 uM preincubated for 48 hrs followed by cisplatin treatment measured after 72 hrs by MTT assay; type: cell-based
Summary of the method: (§2)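 Cal27 and cisplatin-resistant Cal27CisR cells were preincubated with the HDAC inhibitor for 48 h, then given cisplatin in combination. Viability was read by MTT after 72 h. The combination index was computed by the Chou–Talalay method: CI > 1 is antagonism, CI = 1 is additive, and CI < 0.9 is synergism. Points with fraction affected below 0.20 were flagged.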

[7] = biological target: T1, Histone deacetylase 1/6 (Homo sapiens); experiment: Inhibition of HDAC1/HDAC6 in human Cal27CisR cells assessed as potentiation of 3.16 uM cisplatin-induced cytotoxicity by measuring combination index at 600 nM preincubated for 48 hrs followed by cisplatin treatment measured after 72 hrs by MTT assay
[8] = biological target: T1, Histone deacetylase 1/6 (Homo sapiens); experiment: Inhibition of HDAC1/HDAC6 in human Cal27CisR cells assessed as potentiation of 20 uM cisplatin-induced cytotoxicity by measuring combination index at 700 nM preincubated for 48 hrs followed by cisplatin treatment measured after 72 hrs by MTT assay
CAL-27 [9] = experiment: Potentiation of 0.5 uM cisplatin-induced cytotoxicity against human CAL27 cells assessed as decrease in cell viability measuring combination index at 700 uM preincubated for 48 hrs followed by cisplatin treatment measured after 72 hrs by MTT assay; type: functional; conditions: in the assay text read “at 700 nM” for “at 700 uM”
Summary of the method: as §2

Homo sapiens = species: Homo sapiens; experiment: Selectivity index, ratio of IC50 for recombinant full length human C-terminal FLAG/His-tagged HDAC1 expressed in baculovirus infected sf9 cells to IC50 for full length human recombinant N-terminal GST-tagged HDAC6 expressed in baculovirus infected sf9 cells
Summary of the method: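 Ratio of isolated-enzyme IC50 values. HDAC1, HDAC6 and HDAC8 IC50s were each the mean ± SD of three independent experiments.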

A2780 = experiment: Antiproliferative activity against human A2780 cells measured after 72 hrs by MTT assay; type: functional, cell-based; conditions: A2780, 72 h
Histone deacetylase 8 = biological target: T2, Histone deacetylase 8 (Homo sapiens, UniProt Q9BY41); experiment: Inhibition of human HDAC8 using Z-L-Lys(epsilon-trifluoroacetyl)-AMC as substrate measured after 90 mins by fluorescence assay
T2 sequence (Q9BY41 whole entry): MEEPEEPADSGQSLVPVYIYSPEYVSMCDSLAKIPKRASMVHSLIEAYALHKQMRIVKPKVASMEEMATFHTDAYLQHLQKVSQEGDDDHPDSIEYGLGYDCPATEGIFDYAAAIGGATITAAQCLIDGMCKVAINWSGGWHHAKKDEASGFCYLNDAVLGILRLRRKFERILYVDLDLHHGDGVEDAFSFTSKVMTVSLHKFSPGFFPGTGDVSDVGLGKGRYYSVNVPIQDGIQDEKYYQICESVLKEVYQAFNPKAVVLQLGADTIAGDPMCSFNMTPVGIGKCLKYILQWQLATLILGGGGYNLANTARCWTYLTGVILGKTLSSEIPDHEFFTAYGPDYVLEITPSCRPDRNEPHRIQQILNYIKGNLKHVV

Histone deacetylase 1 = Histone deacetylase 1 (Homo sapiens, UniProt Q13547); experiment: Inhibition of recombinant full length human C-terminal FLAG/His-tagged HDAC1 expressed in baculovirus infected sf9 cells using Z-(Ac)Lys-AMC as substrate measured after 90 mins by fluorescence assay
[10] = Inhibition of HDAC in human Cal27CisR cells using Boc-Lys(epsilon-Ac)-AMC as substrate preincubated for 18 hrs followed by substrate addition measured after 3 hrs by fluorescence assay; type: cell-based
CAL-27 [11] = experiment: Potentiation of 0.5 uM cisplatin-induced cytotoxicity against human CAL27 cells assessed as decrease in cell viability by measuring combination index at 800 uM preincubated for 48 hrs followed by cisplatin treatment measured after 72 hrs by MTT assay; type: functional
Summary of the method: as §2

CAL-27 [12] = experiment: Potentiation of 1 uM cisplatin-induced cytotoxicity against human CAL27 cells assessed as decrease in cell viability by measuring combination index at 700 uM preincubated for 48 hrs followed by cisplatin treatment measured after 72 hrs by MTT assay; type: functional
Summary of the method: as §1

[13] = biological target: T1, Histone deacetylase 1/6 (Homo sapiens); experiment: Inhibition of HDAC1/HDAC6 in human Cal27CisR cells assessed as potentiation of 5 uM cisplatin-induced cytotoxicity by measuring combination index at 500 uM preincubated for 48 hrs followed by cisplatin treatment measured after 72 hrs by MTT assay; type: cell-based
Summary of the method: as §2

CAL-27 [14] = experiment: Potentiation of 2 uM cisplatin-induced cytotoxicity against human CAL27 cells assessed as decrease in cell viability by measuring combination index at 600 uM preincubated for 48 hrs followed by cisplatin treatment measured after 72 hrs by MTT assay; type: functional; conditions: in the assay text read “at 600 nM” for “at 600 uM”
Summary of the method: as §1

Histone deacetylase 1, sequence (Q13547 whole entry): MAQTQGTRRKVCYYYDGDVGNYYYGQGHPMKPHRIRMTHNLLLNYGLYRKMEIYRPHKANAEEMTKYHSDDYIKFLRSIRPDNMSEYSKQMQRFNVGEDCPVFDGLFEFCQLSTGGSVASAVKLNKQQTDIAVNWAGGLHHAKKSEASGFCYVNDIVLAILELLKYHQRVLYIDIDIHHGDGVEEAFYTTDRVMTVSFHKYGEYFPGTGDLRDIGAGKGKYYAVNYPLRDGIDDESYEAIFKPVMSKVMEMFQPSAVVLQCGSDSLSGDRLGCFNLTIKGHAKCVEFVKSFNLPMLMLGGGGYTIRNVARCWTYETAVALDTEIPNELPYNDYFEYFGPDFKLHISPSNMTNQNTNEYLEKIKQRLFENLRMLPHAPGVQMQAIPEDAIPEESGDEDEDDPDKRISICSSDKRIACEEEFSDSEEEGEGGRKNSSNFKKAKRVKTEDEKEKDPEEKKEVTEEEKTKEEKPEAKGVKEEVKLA
T1 sequence (Q13547 whole entry, looked up): as the sequence (Q13547 whole entry) above
T1 sequence (Q9UBN7 whole entry, looked up): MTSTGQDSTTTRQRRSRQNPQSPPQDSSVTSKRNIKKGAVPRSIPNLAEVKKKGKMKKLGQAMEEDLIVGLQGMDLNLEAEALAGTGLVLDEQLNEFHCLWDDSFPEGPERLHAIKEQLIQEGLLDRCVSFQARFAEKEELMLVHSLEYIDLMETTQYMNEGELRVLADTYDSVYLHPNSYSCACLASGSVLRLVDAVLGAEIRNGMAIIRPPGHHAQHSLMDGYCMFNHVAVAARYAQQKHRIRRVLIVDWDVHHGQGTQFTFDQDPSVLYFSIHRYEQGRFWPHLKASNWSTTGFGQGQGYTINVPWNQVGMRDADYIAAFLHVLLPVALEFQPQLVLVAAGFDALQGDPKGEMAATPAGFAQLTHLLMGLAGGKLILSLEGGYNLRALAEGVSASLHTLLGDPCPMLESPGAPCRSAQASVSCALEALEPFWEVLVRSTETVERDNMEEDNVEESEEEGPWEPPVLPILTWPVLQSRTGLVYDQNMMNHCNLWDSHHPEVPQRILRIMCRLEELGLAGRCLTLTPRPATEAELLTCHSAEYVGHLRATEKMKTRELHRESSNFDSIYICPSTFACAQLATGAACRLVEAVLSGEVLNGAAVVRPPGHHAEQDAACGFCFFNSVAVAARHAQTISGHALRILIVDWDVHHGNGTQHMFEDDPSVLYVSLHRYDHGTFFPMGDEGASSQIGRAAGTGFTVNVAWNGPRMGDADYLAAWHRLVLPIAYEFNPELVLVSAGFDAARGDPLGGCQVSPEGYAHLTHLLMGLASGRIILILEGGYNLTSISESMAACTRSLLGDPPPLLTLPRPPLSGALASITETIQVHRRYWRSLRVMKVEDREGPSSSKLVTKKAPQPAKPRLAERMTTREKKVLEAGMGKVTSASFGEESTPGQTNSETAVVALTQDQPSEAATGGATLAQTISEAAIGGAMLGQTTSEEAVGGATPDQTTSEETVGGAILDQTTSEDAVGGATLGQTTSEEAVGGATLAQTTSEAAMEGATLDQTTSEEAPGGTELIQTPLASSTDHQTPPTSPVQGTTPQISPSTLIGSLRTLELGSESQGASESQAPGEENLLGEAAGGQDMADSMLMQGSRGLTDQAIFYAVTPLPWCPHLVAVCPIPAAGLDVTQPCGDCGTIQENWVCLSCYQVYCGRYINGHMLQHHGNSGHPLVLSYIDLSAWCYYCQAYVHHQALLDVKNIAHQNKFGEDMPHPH

For `COc1cc(NC(=O)NOCCCCCC(=O)NO)c2nccc(C)c2c1`, which CI [1] is on record?
Its CI is under 0.2.

And the CI (CAL-27 [2])?
Its CI is 0.41.

And the CI [3]?
Its CI is 0.23.

What about the CI (CAL-27 [4]) of the same compound?
Its CI is 0.29.

What about the CI [5] of the same compound?
Its CI is 0.25.

And the CI [6]?
The CI was 0.21.

And the CI [7]?
Its CI is 0.51.

What about the CI [8] of the same compound?
The CI was 0.25.

What about the CI (CAL-27 [9]) of the same compound?
The CI was 0.57.

And the Ratio IC50 (Homo sapiens)?
Its Ratio IC50 is under 15.

And the IC50 (A2780)?
Its IC50 is 1100 nM.

And the IC50 (Histone deacetylase 8)?
Its IC50 is 1220 nM.

And the IC50 (Histone deacetylase 1)?
The IC50 was 77.3 nM.

And the IC50 [10]?
Its IC50 is 500 nM.

What about the CI (CAL-27 [11]) of the same compound?
The CI was 0.51.

What about the CI (CAL-27 [12]) of the same compound?
Its CI is 0.43.

And the CI [13]?
The CI was 0.28.

What about the CI (CAL-27 [14]) of the same compound?
The CI was 0.26.

Which CI [1] does the source give for `COc1cc(NC(=O)NOCCCCCC(=O)NO)c2ncccc2c1` here?
The CI was under 0.2.

What about the CI (CAL-27 [2]) of the same compound?
The CI was 0.56.

And the CI [3]?
Its CI is 0.35.

What about the CI (CAL-27 [4]) of the same compound?
The CI was 0.35.

And the CI [5]?
The CI was 0.36.

And the CI [6]?
The CI was 0.41.

What about the CI [7] of the same compound?
Its CI is under 0.2.

What about the CI [8] of the same compound?
Its CI is 0.37.

What about the CI (CAL-27 [9]) of the same compound?
Its CI is 0.97.

And the Ratio IC50 (Homo sapiens)?
The Ratio IC50 was under 15.

And the IC50 (A2780)?
Its IC50 is 1200 nM.

And the IC50 (Histone deacetylase 8)?
The IC50 was 1080 nM.

And the IC50 (Histone deacetylase 1)?
Its IC50 is 51.9 nM.

What about the IC50 [10] of the same compound?
Its IC50 is 700 nM.

And the CI (CAL-27 [11])?
The CI was 0.93.

What about the CI (CAL-27 [12]) of the same compound?
Its CI is 0.63.

And the CI [13]?
Its CI is 0.96.

What about the CI (CAL-27 [14]) of the same compound?
Its CI is 0.37.

What does the source list for `COc1cc(NC(=O)NOCCCCCC(=O)NO)c2nc(OC)cc(C)c2c1`?
CI [1]: 0.56; CI (CAL-27 [2]): 0.69; CI [3]: 0.23; CI (CAL-27 [4]): 0.43; CI [5]: 0.16; CI [6]: 0.23; CI [7]: 0.24; CI [8]: 0.21; CI (CAL-27 [9]): 0.7; Ratio IC50 (Homo sapiens): 15; IC50 (A2780): 800 nM; IC50 (Histone deacetylase 8): 1540 nM; IC50 (Histone deacetylase 1): 43.2 nM; IC50 [10]: 500 nM; CI (CAL-27 [11]): 0.79; CI (CAL-27 [12]): 0.61; CI [13]: 0.19; CI (CAL-27 [14]): 0.49
